Compound activity from PubChem BioAssay.
GalR3 antagonist – blocks the human galanin receptor 3. AID 651719. inhibition, % at 3 µM. HEK293 GalR3-CNG cAMP membrane potential fluorescence; galR3 body fused to GalR1 C-terminus. hit rate 0.44% among 360,000;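 active = inhibition above the screen-wide average plus 3 SD, cut at about 13% in these data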;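 note: forskolin and galanin both at EC90 stimulate the cells; cAMP rise reported by CNG channel membrane potential dye signal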
Target sequence (O60755 1-299 limits assumed): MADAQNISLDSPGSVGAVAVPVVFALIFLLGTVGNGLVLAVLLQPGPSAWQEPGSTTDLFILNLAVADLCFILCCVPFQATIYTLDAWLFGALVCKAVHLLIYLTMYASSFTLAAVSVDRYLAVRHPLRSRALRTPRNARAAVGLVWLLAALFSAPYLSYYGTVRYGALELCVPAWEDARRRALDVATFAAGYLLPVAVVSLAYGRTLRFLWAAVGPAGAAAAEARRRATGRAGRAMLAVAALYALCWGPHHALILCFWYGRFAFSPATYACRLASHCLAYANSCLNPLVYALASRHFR
OX1R antag-1 – OX1R (human) antagonism. inhibition, % at 6.6 µM. hit rate 1.8% among 330,000. OX1R-expressing cells, FRET antagonist read-out; in the data active = inhibition mostly above about 38%, no sharp cut-off; inactive = mostly below about 40%
CHO parental Ca – signal in parental CHO cells, OX1R antagonist counter-screen | parental CHO-K1, ATP-induced calcium, Fluo-8 fluorescence | inhibition, % at 5.6 µM | hit rate 0.63% among 330,000 | AID 463079;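 active = inhibition above that plate's mean sample inhibition plus 3 SD, cut at about 26% in these data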
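Assay system: parental CHO cells; Read-out basis: percent inhibition of ATP-evoked calcium rise, normalized to controls; Benchmarks: ATP and no-ATP DMSO wells; Compound dosing: single nominal dose of 5.6 µM per compound; Signal: Fluo-8 calcium dye fluorescence; Also added: ATP as calcium-mobilizing challenge; Repeats: singlicate.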
GPR7 antagonist – blocks human GPR7 receptor signaling. P48145. GPR7-expressing cells, fluorescence antagonist assay. inhibition, % at 4.4 µM. hit rate 1.1% among 290,000; in the data active = inhibition above about 16%, passing the limit was not always enough;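 note: cells stimulated with the agonist NPW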
Target sequence (P48145 whole entry, looked up): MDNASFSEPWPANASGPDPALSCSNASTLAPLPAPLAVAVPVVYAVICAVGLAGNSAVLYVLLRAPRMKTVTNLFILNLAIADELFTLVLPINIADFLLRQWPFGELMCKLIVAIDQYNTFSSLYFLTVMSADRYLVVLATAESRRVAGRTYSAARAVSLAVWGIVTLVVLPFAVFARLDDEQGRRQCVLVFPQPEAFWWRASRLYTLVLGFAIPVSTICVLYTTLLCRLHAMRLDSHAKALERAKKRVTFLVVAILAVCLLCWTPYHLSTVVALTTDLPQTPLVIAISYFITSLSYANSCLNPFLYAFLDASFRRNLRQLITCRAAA
OX1R antag-2 – human HCRTR1 antagonism | CHO/OX1R cells, Fluo-8 calcium fluorescence, orexin A | inhibition, % at 5 µM | hit rate 0.43% among 330,000;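 active = inhibition above its plate's threshold, mean inhibition of all tested compounds on the plate plus 3 SD, cut at about 37% in these data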
OX1R HTRF conf – confirmation of human orexin 1 receptor antagonists, HTRF format. AID 492964. inhibition, % at 6.6 µM. shares compounds with OX1R antag-1. hit rate 49% among 1,800. OX1R-expressing cells, HTRF antagonist assay; in the data active = inhibition above about 55%;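 note: CHO cells expressing OX1R stimulated with orexin A at about EC80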
CHO-K1 HTRF – counter-screen for OX1R antagonists: effect in parental CHO-K1 cells. shares compounds with OX1R antag-1. HTRF counterscreen. inhibition, % at 6.6 µM. hit rate 48% among 1,800. AID 493232; in the data active = inhibition above about 17%
Of the large screens only hits and unclear results are named; the others gave an inactive call (follow-up assays come after a bar, where shown). Hits are enriched below; roughly 3.1% of the tested compounds scored in any of these assays.

O=C(NCc1ccccc1)[C@@H]1CCCN1C(=O)[C@H]1CCCN1C(=O)c1ccc(Cl)cc1	none (no result: OX1R antag-1, CHO parental Ca, GPR7 antagonist, OX1R antag-2)
Cc1ccc2nc3ccc(N4CCN(C)CC4)nn3c(=O)c2c1	OX1R antag-1 77 | OX1R HTRF conf inactive | CHO-K1 HTRF 25
CC(C)C(=O)N1CCN(c2ccc(NC(=O)c3ccc([N+](=O)[O-])o3)cc2Cl)CC1	none (no result: OX1R antag-1, CHO parental Ca, OX1R antag-2)
Nc1c(N=Nc2ccccc2F)c(=O)[nH]n1-c1ccccc1	OX1R antag-1 86 | OX1R HTRF conf 67 | CHO-K1 HTRF inactive
Cn1cnnc1SCc1ccc(C(=O)N=Nc2c(O)n(C)c3ccccc23)cc1	OX1R antag-1 139 | OX1R HTRF conf inactive | CHO-K1 HTRF 62
CCC1(CC)NC(=O)N(CC(=O)OCC(=O)Nc2ccc(OC(F)(F)F)cc2)C1=O	none (no result: GPR7 antagonist)
COC(=O)N1C[C@H](OCc2cn(-c3ccc(OC)cc3)nn2)[C@H]2C[C@@H]1c1ccccc1O2	none (no result: OX1R antag-1, CHO parental Ca, GPR7 antagonist, OX1R antag-2)
O=C(CSc1nnc(-c2ccccc2F)o1)Nc1ccc(N2CCOCC2)cc1	none (no result: GPR7 antagonist)
O=C(Nc1ccc(Cl)c(-c2nc3ccccc3[nH]2)c1)c1ccc2c(c1)OCO2	OX1R antag-1 82 | OX1R HTRF conf 84 | CHO-K1 HTRF inactive
CCn1c(=O)cc(OCC(=O)N(C)c2ccccc2F)c2ccccc21	none
CC(CC1C(C#N)=C(N)SC(N)=C1C#N)c1ccccc1 (stereo unspecified)	OX1R antag-1 88 | OX1R HTRF conf inactive | CHO-K1 HTRF inactive
Cc1cc[n+](CC(=O)c2cc3ccccc3oc2=O)cc1	OX1R antag-1 78 | OX1R HTRF conf 69 | CHO-K1 HTRF 86
O=C(NCCO)c1cccc2c1C(=O)c1ccccc1-2	OX1R antag-1 121 | OX1R HTRF conf 58 | CHO-K1 HTRF 53
CCOC(=O)c1sc(NC(=O)c2ccc(C)s2)cc1C	OX1R antag-1 79 | OX1R HTRF conf inactive | CHO-K1 HTRF inactive
CCCNC(=O)c1nc(C)n(-c2ccc([N+](=O)[O-])cc2)n1	OX1R antag-1 137 | OX1R HTRF conf 71 | CHO-K1 HTRF 52
CCCCCCCCN1C(=O)[C@@H](CC(=O)N2CCN(C(=O)c3ccco3)CC2)C[C@@]2(C(=O)OC)C1=C[C@H](C(C)(C)C)O[C@@H]2C	none (no result: OX1R antag-1, CHO parental Ca, GPR7 antagonist, OX1R antag-2)
C/C(=N\NC(=O)c1nnn(-c2nonc2N)c1-c1ccc2c(c1)OCO2)c1ccc(C)cc1	none
Cc1cc(Nc2ccc(N(C)C)cc2)n2ncnc2n1	none
COc1ccc(C(C#N)=C2C=CC(=NO)C(C)=C2Cl)cc1	none (no result: OX1R antag-1, CHO parental Ca, GPR7 antagonist, OX1R antag-2)
CCOC(=O)c1c(C)oc2c1c1c(c3ccccc32)OCN(Cc2ccccn2)C1	OX1R antag-1 84 | OX1R HTRF conf inactive | CHO-K1 HTRF inactive
COC(=O)CCCNc1ncccc1[N+](=O)[O-]	OX1R antag-1 97 | OX1R HTRF conf inactive | CHO-K1 HTRF 39
COc1ccc(C(=O)N[C@H](C(=O)NCCc2ccc3c(c2)OCCO3)C(C)C)cc1	none (no result: GPR7 antagonist)
COc1ccc(NC(=O)/C(C#N)=C\c2cc(C)n(-c3ccc(Oc4ccc([N+](=O)[O-])cn4)cc3)c2C)cc1	none
O=C(O)c1ccc(Nc2ncc([N+](=O)[O-])cc2[N+](=O)[O-])cc1	OX1R antag-1 93 | OX1R HTRF conf 68 | CHO-K1 HTRF 107
COCC(=O)N1CCN(c2ccc([N+](=O)[O-])cc2)CC1	OX1R antag-1 160 | OX1R HTRF conf inactive | CHO-K1 HTRF 41
O=C(Nc1cccnc1)c1ccc([N+](=O)[O-])o1	OX1R antag-1 79 | OX1R HTRF conf 58 | CHO-K1 HTRF 88
Clc1ccc(Cl)c(OCCCCNCc2ccccc2)c1	none
CC(C)(C)c1ccc(S(=O)(=O)N2CCNC(=O)C2)cc1	none (no result: GPR7 antagonist)
CCOC(=O)c1cc2[nH]c3ccccc3c2[n+](-c2ccc([N+](=O)[O-])cc2)c1N	OX1R antag-1 138 | OX1R HTRF conf 57 | CHO-K1 HTRF 69
CC(=O)Nc1ccc(NC(=O)C(C)OC(=O)CSc2ccc(Br)cc2C)cc1 (stereo unspecified)	none
Cc1ccc(N2CN=c3s/c(=C\c4cccnc4)c(=O)n3C2)cc1	OX1R antag-1 99 | OX1R HTRF conf inactive | CHO-K1 HTRF 49
Cc1ccc(S(=O)(=O)N2CCCc3nc(-c4ccc(Br)cc4)ccc32)cc1	none (no result: OX1R antag-1, CHO parental Ca, GPR7 antagonist, OX1R antag-2)
CN(CC(=O)NCCN1CCCCCC1)S(=O)(=O)c1cccc2nsnc12	OX1R antag-1 80 | OX1R HTRF conf inactive | CHO-K1 HTRF 42
COCC(=O)N1CCC(Oc2ccc(C(=O)NC3Cc4ccccc4C3)cc2)CC1	none
Cc1ccc(Nc2ccc(C(=O)O)cc2[N+](=O)[O-])cc1	none
CN(C(=O)[C@H]1O[C@@H](n2cnc3c(=O)[nH]c(N)nc32)[C@H](O)[C@@H]1O)C1CCCCC1	none (no result: OX1R antag-1, CHO parental Ca, GPR7 antagonist, OX1R antag-2)
C=CCSc1nnc(CCc2ccccc2)n1N	none (no result: OX1R antag-1, CHO parental Ca, GPR7 antagonist, OX1R antag-2)
CCOC(=O)c1sc(NC(=O)Nc2ccccc2Cl)cc1C	OX1R antag-1 78 | OX1R HTRF conf inactive | CHO-K1 HTRF inactive
Cn1nnnc1Sc1ccc(C(=O)O)cc1[N+](=O)[O-]	OX1R antag-1 90 | OX1R HTRF conf inactive | CHO-K1 HTRF 54
CC(=O)N1C[C@@H](CO)[C@@H](N(C)C(=O)/C=C/c2ccccc2)C[C@H]1c1ccccc1	none (no result: OX1R antag-1, CHO parental Ca, GPR7 antagonist, OX1R antag-2)
COc1ccc(C(=O)C[n+]2ccc(-c3nnc4n3CCC4)cc2)cc1	OX1R antag-1 85 | OX1R HTRF conf 64 | CHO-K1 HTRF 50
O=S(=O)(c1ccc(OCC(O)CN2CCN(c3ccccc3O)CC2)cc1)N1CCOCC1 (stereo unspecified)	none
CC(C)(C)c1cc[n+](-c2nc([O-])sc2C=O)cc1	OX1R antag-1 79 | OX1R HTRF conf 72 | CHO-K1 HTRF 74
Cc1[nH]c2ccccc2c1/C=N/Nc1nncn1N	OX1R antag-1 139 | OX1R HTRF conf inactive | CHO-K1 HTRF inactive
CCCn1nc([N+](=O)[O-])c(C(C#N)c2nc3ccccc3o2)c(Cl)c1=O (stereo unspecified)	OX1R antag-1 87 | OX1R HTRF conf inactive | CHO-K1 HTRF 22
O=c1c([N+](=O)[O-])cccn1Cc1cccc(Br)c1	none (no result: OX1R antag-1, CHO parental Ca, OX1R antag-2)
CN(Cc1cccs1)C(=O)CCc1c[nH]c2ccccc12	none
COC(=O)C1CCCCN1C(=O)c1cc(COc2cccc3cccnc23)on1 (stereo unspecified)	none
CCOC(=O)c1cc2c(=O)n3ccccc3nc2n(CC2CCCO2)c1=NC(C)=O (stereo unspecified)	OX1R antag-1 108 | OX1R HTRF conf inactive | CHO-K1 HTRF 56
[O-][n+]1onc2c3ccnnc3ccc21	OX1R antag-1 150 | OX1R HTRF conf inactive | CHO-K1 HTRF 83
O=C(Nc1cccc(-c2nnc(-c3ccccc3)o2)c1)c1ccc(Br)o1	OX1R antag-1 87 | OX1R HTRF conf inactive | CHO-K1 HTRF inactive
